Activity calls are given as the source filed them. The rule behind the calls is not given here.
species: Mus musculus; assay: Activity at CD1d in C57BL/6 mouse splenocytes assessed as production of IL4 at 100 nM after 48 hrs by ELISA relative to KRN7000; format: cell-based
Summary of the method: (§1)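 Freshly prepared mouse splenocytes, washed three times by centrifugation in medium, counted in Türk's solution, seeded at 3 × 10⁵ cells/well in RPMI1640 with 10% FBS and 1% penicillin–streptomycin. Ligands dissolved in pyridine (1 mg/mL stock), diluted in medium to final 10, 30, 100, 300 and 1000 nM. Incubated 48 h at 37 °C; supernatant IFN-γ and IL-4 measured by ELISA. KRN7000 as positive control.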

Row | SMILES | Activity [%]
1 | CCCCCCCCCCCCCC[C@@H](O)[C@@H](O)[C@H](CO[C@H]1O[C@H](CO)[C@H](O)[C@H](O)[C@H]1O)NC(=O)CCCCCCCCCCCCCCCCCCCCCCCCF | 21
2 | CCCCCCCCCCCCCC[C@@H](O)[C@@H](O)[C@H](CO[C@H]1O[C@H](CO)[C@H](O)[C@H](O)[C@H]1O)NC(=O)CCCCCCCCCCCCCCCCCCCCCCCCBr | 19
3 | CCCCCCCCCCCCCC[C@@H](O)[C@@H](O)[C@H](CO[C@H]1O[C@H](CO)[C@H](O)[C@H](O)[C@H]1O)NC(=O)CCCCCCCCCCCCCCCC[Se]CCCCCCCC | 35
4 | CCCCCCCCCCCCCC[C@@H](O)[C@@H](O)[C@H](CO[C@H]1O[C@H](CO)[C@H](O)[C@H](O)[C@H]1O)NC(=O)CCCCCCCCCCCCCCCCCCCCCCCCCl | 18
5 | CCCCCCCCCCCCCC[Se]CCCCCCCCCCC(=O)N[C@@H](CO[C@H]1O[C@H](CO)[C@H](O)[C@H](O)[C@H]1O)[C@H](O)[C@H](O)CCCCCCCCCCCCCC | 39

species: Mus musculus; assay: Activity at CD1d in C57BL/6 mouse splenocytes assessed as production of IL4 at 10 to 1000 nM after 48 hrs by ELISA; format: cell-based; summary of the method: as §1

Row | SMILES | Activity
6 | CCCCCCCCCCCCCCCCCCCCCCCCCC(=O)N[C@@H](CO[C@H]1O[C@H](CO)[C@H](O)[C@H](O)[C@H]1O)[C@H](O)[C@H](O)CCCCCCCCCCCCCC | Active
7 | CCCCCCCCCCCCCC[C@@H](O)[C@@H](O)[C@H](CO[C@H]1O[C@H](CO)[C@H](O)[C@H](O)[C@H]1O)NC(=O)CCCCCCCCCCCCCCCCCCCCCCCCF | Active
8 | CCCCCCCCCCCCCC[C@@H](O)[C@@H](O)[C@H](CO[C@H]1O[C@H](CO)[C@H](O)[C@H](O)[C@H]1O)NC(=O)CCCCCCCCCCCCCCCCCCCCCCCCBr | Active
9 | CCCCCCCCCCCCCC[C@@H](O)[C@@H](O)[C@H](CO[C@H]1O[C@H](CO)[C@H](O)[C@H](O)[C@H]1O)NC(=O)CCCCCCCCCCCCCCCC[Se]CCCCCCCC | Active
10 | CCCCCCCCCCCCCC[C@@H](O)[C@@H](O)[C@H](CO[C@H]1O[C@H](CO)[C@H](O)[C@H](O)[C@H]1O)NC(=O)CCCCCCCCCCCCCCCCCCCCCCCCCl | Active
11 | CCCCCCCCCCCCCC[Se]CCCCCCCCCCC(=O)N[C@@H](CO[C@H]1O[C@H](CO)[C@H](O)[C@H](O)[C@H]1O)[C@H](O)[C@H](O)CCCCCCCCCCCCCC | Active

species: Mus musculus; assay: Activity at CD1d in C57BL/6 mouse splenocytes assessed as ratio of IFN-gamma production to IL4 production at 100 nM after 48 hrs by ELISA; format: cell-based; summary of the method: as §1

Row | SMILES | Ratio
12 | CCCCCCCCCCCCCC[C@@H](O)[C@@H](O)[C@H](CO[C@H]1O[C@H](CO)[C@H](O)[C@H](O)[C@H]1O)NC(=O)CCCCCCCCCCCCCCCCCCCCCCCCF | 5
13 | CCCCCCCCCCCCCC[C@@H](O)[C@@H](O)[C@H](CO[C@H]1O[C@H](CO)[C@H](O)[C@H](O)[C@H]1O)NC(=O)CCCCCCCCCCCCCCCCCCCCCCCCBr | 4.4
14 | CCCCCCCCCCCCCC[C@@H](O)[C@@H](O)[C@H](CO[C@H]1O[C@H](CO)[C@H](O)[C@H](O)[C@H]1O)NC(=O)CCCCCCCCCCCCCCCC[Se]CCCCCCCC | 2.9
15 | CCCCCCCCCCCCCC[C@@H](O)[C@@H](O)[C@H](CO[C@H]1O[C@H](CO)[C@H](O)[C@H](O)[C@H]1O)NC(=O)CCCCCCCCCCCCCCCCCCCCCCCCCl | 3.8
16 | CCCCCCCCCCCCCC[Se]CCCCCCCCCCC(=O)N[C@@H](CO[C@H]1O[C@H](CO)[C@H](O)[C@H](O)[C@H]1O)[C@H](O)[C@H](O)CCCCCCCCCCCCCC | 3.3

species: Mus musculus; assay: Activity at CD1d in C57BL/6 mouse splenocytes assessed as production of IFN-gamma at 100 nM after 48 hrs by ELISA relative to KRN7000; format: cell-based; summary of the method: as §1

Row | SMILES | Activity [%]
17 | CCCCCCCCCCCCCC[C@@H](O)[C@@H](O)[C@H](CO[C@H]1O[C@H](CO)[C@H](O)[C@H](O)[C@H]1O)NC(=O)CCCCCCCCCCCCCCCCCCCCCCCCF | 104
18 | CCCCCCCCCCCCCC[C@@H](O)[C@@H](O)[C@H](CO[C@H]1O[C@H](CO)[C@H](O)[C@H](O)[C@H]1O)NC(=O)CCCCCCCCCCCCCCCCCCCCCCCCBr | 84
19 | CCCCCCCCCCCCCC[C@@H](O)[C@@H](O)[C@H](CO[C@H]1O[C@H](CO)[C@H](O)[C@H](O)[C@H]1O)NC(=O)CCCCCCCCCCCCCCCC[Se]CCCCCCCC | 103
20 | CCCCCCCCCCCCCC[C@@H](O)[C@@H](O)[C@H](CO[C@H]1O[C@H](CO)[C@H](O)[C@H](O)[C@H]1O)NC(=O)CCCCCCCCCCCCCCCCCCCCCCCCCl | 68
21 | CCCCCCCCCCCCCC[Se]CCCCCCCCCCC(=O)N[C@@H](CO[C@H]1O[C@H](CO)[C@H](O)[C@H](O)[C@H]1O)[C@H](O)[C@H](O)CCCCCCCCCCCCCC | 130

species: Mus musculus; assay: Activity at CD1d in C57BL/6 mouse splenocytes assessed as production of IFN-gamma at 10 to 1000 nM after 48 hrs by ELISA; format: cell-based; summary of the method: as §1

Row | SMILES | Activity
22 | CCCCCCCCCCCCCC[C@@H](O)[C@@H](O)[C@H](CO[C@H]1O[C@H](CO)[C@H](O)[C@H](O)[C@H]1O)NC(=O)CCCCCCCCCCCCCCCCCCCCCCCCF | Active
23 | CCCCCCCCCCCCCC[C@@H](O)[C@@H](O)[C@H](CO[C@H]1O[C@H](CO)[C@H](O)[C@H](O)[C@H]1O)NC(=O)CCCCCCCCCCCCCCCCCCCCCCCCBr | Active
24 | CCCCCCCCCCCCCC[C@@H](O)[C@@H](O)[C@H](CO[C@H]1O[C@H](CO)[C@H](O)[C@H](O)[C@H]1O)NC(=O)CCCCCCCCCCCCCCCC[Se]CCCCCCCC | Active
25 | CCCCCCCCCCCCCC[C@@H](O)[C@@H](O)[C@H](CO[C@H]1O[C@H](CO)[C@H](O)[C@H](O)[C@H]1O)NC(=O)CCCCCCCCCCCCCCCCCCCCCCCCCl | Active
26 | CCCCCCCCCCCCCC[Se]CCCCCCCCCCC(=O)N[C@@H](CO[C@H]1O[C@H](CO)[C@H](O)[C@H](O)[C@H]1O)[C@H](O)[C@H](O)CCCCCCCCCCCCCC | Active

Source: ChEMBL document CHEMBL3813690, “Synthesis and Th1-immunostimulatory activity of α-galactosylceramide analogues bearing a halogen-containing or selenium-containing acyl chain” (Bioorg Med Chem, 2016)
